Data: ChEMBL document CHEMBL4411287, “Discovery and optimization of a series of 3-substituted indazole derivatives as multi-target kinase inhibitors for the treatment of lung squamous cell carcinoma” (Eur J Med Chem, 2019)

Legend:
[1] = system: T1, Discoidin domain-containing receptor 2 (Homo sapiens), Q16832 [I638F]; assay: Inhibition of DDR2 I638F mutant phosphorylation in human NCI-H2286 cells after 2 hrs by Western blot analysis; type: cell-based
T1 sequence (whole entry): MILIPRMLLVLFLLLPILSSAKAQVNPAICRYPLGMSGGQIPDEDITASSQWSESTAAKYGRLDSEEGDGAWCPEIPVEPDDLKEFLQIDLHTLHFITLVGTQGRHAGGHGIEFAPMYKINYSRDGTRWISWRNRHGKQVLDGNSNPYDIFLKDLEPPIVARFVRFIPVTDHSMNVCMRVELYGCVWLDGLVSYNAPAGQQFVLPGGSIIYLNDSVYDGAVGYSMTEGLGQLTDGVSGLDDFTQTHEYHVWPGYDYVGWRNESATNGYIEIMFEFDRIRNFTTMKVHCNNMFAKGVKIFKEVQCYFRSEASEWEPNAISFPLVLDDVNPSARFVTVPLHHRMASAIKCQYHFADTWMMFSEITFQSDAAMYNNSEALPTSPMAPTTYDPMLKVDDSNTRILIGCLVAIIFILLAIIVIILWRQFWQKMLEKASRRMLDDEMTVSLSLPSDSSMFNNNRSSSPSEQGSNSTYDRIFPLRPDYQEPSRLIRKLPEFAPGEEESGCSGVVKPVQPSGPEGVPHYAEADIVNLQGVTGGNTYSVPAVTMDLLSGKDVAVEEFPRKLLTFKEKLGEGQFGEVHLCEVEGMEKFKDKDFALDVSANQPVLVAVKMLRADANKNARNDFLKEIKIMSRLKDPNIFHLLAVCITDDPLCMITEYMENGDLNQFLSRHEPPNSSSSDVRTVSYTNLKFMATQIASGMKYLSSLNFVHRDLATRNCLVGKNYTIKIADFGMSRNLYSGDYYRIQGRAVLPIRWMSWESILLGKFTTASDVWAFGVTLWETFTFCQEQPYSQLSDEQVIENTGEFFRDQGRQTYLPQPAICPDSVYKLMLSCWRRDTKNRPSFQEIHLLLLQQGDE
Summary of the method: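 NCI-H2286 cells exposed to compound for 2 h at 37 °C and lysed in SDS sample buffer. Lysates run on 10% SDS-PAGE and blotted to nitrocellulose. Membranes probed for phospho- and total DDR2, ERK and Akt, with GAPDH as loading control, and detected by HRP secondary antibody and enhanced chemiluminescence.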

[2] = target: Fibroblast growth factor receptor 2 (Homo sapiens) (UniProt P21802); assay: Inhibition of FGFR2 (unknown origin) at 10 nM relative to control
Summary of the method: (§1)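 Purified recombinant kinase domains run in ELISA on precoated poly(Glu,Tyr) 4:1 (20 µg/mL) with 10 µM ATP in 50 mM HEPES pH 7.4, 50 mM MgCl2, 0.5 mM MnCl2, 0.2 mM Na3VO4, 1 mM DTT; 1% DMSO control; 60 min at 37 °C. Phosphotyrosine read by PY99 antibody, HRP anti-mouse IgG, OPD/H2O2 at 490 nm; inhibition = [1−A490/A490control]×100%; two separate experiments.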

[3] = target: Mitogen-activated protein kinase 1 (Homo sapiens) (UniProt P28482); assay: Inhibition of ERK2 (unknown origin) at 10 nM relative to control
[4] = target: Tyrosine-protein kinase JAK2 (Homo sapiens) (UniProt O60674); assay: Inhibition of JAK2 (unknown origin) at 100 nM relative to control; summary of the method: as §1
[5] = target: Cyclin-dependent kinase 4 (Homo sapiens) (UniProt P11802); assay: Inhibition of CDK4 (unknown origin) at 1000 nM relative to control
[6] = AUC (0 to t) in ICR(CD-1) mouse at 10 mg/kg, po administered via gavage by triple quadrupole mass spectrometric analysis; type: ADME, organism-based; conditions: in vivo
Summary of the method: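 Oral gavage at 1 mg/mL in 1% Tween80/water to male ICR mice (18-22 g, n=3). Plasma sampled at 0.25, 0.5, 1, 2, 4, 8 and 24 h, protein precipitated with methanol:acetonitrile (1:1) containing internal standard, and quantified by UPLC-triple quadrupole MS. AUC and MRT were taken from per-animal time-concentration curves. Cmax is the maximum plasma level and Tmax the time to reach it.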

[7] = target: Macrophage colony-stimulating factor 1 receptor (Homo sapiens) (UniProt P07333); assay: Inhibition of CSF-1R (unknown origin) at 1000 nM relative to control
Chain of Macrophage colony-stimulating factor 1 receptor (Homo sapiens) (P07333 whole entry): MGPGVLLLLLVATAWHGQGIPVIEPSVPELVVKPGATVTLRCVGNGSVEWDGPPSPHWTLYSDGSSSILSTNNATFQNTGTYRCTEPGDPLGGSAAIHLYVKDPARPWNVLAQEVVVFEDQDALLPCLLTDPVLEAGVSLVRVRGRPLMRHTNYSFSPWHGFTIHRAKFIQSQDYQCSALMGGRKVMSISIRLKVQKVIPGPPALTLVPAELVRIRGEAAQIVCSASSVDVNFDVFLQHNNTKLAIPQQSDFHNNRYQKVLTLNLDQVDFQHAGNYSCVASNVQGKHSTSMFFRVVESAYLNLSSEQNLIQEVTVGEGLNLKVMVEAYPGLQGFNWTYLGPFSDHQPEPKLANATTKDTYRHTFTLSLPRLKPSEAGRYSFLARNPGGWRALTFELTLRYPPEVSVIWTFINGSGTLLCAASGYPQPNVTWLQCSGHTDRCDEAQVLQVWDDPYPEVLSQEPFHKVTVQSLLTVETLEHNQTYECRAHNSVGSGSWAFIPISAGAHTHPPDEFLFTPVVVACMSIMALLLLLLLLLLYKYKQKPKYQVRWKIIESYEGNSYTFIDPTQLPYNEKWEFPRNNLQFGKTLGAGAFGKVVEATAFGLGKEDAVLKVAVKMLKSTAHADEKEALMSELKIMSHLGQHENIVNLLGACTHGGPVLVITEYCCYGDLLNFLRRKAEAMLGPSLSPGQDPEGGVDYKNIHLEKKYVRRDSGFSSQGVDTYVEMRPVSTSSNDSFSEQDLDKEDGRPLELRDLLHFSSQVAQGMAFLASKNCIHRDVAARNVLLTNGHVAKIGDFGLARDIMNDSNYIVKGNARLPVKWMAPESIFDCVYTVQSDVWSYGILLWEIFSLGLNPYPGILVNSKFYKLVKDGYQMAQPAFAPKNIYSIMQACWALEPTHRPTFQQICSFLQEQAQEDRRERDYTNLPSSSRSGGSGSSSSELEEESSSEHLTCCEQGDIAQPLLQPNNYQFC

[8] = target: Cyclin-dependent kinase 1 (Homo sapiens) (UniProt P06493); assay: Inhibition of CDK1 (unknown origin) at 1000 nM relative to control
[9] = target: Tyrosine-protein kinase JAK1 (Homo sapiens) (UniProt P23458); assay: Inhibition of JAK1 (unknown origin) at 1000 nM relative to control; summary of the method: as §1
[10] = target: Macrophage colony-stimulating factor 1 receptor (Homo sapiens) (UniProt P07333); assay: Inhibition of CSF-1R (unknown origin) at 10 nM relative to control
[11] = target: Fibroblast growth factor receptor 3 (Homo sapiens) (UniProt P22607); assay: Inhibition of FGFR3 (unknown origin) at 10 nM relative to control; summary of the method: as §1
Chain of Fibroblast growth factor receptor 3 (Homo sapiens) (P22607 23-806 limits assumed): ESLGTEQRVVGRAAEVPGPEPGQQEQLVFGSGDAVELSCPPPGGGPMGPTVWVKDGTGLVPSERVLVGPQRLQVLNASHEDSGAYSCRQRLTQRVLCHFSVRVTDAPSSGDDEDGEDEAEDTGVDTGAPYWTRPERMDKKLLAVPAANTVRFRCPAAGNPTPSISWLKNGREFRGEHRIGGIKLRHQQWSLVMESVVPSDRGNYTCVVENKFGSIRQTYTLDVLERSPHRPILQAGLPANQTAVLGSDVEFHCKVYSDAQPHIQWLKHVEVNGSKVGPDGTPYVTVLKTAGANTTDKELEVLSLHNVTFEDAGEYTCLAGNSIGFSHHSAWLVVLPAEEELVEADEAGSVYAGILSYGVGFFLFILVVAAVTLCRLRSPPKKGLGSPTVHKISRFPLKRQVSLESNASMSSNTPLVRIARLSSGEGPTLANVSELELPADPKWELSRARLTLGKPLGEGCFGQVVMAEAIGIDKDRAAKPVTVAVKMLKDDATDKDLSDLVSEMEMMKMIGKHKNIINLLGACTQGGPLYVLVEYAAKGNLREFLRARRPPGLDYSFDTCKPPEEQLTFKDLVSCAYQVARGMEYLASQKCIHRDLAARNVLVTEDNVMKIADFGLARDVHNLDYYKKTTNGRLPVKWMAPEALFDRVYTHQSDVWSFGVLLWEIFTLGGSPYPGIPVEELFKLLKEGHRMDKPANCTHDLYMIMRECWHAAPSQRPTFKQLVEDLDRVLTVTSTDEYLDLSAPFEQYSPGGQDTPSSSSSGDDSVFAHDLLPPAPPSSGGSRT

[12] = target: Receptor-type tyrosine-protein kinase FLT3 (Homo sapiens) (UniProt P36888); assay: Inhibition of FLT-3 (unknown origin) at 10 nM relative to control; summary of the method: as §1
Chain of Receptor-type tyrosine-protein kinase FLT3 (Homo sapiens) (P36888 whole entry): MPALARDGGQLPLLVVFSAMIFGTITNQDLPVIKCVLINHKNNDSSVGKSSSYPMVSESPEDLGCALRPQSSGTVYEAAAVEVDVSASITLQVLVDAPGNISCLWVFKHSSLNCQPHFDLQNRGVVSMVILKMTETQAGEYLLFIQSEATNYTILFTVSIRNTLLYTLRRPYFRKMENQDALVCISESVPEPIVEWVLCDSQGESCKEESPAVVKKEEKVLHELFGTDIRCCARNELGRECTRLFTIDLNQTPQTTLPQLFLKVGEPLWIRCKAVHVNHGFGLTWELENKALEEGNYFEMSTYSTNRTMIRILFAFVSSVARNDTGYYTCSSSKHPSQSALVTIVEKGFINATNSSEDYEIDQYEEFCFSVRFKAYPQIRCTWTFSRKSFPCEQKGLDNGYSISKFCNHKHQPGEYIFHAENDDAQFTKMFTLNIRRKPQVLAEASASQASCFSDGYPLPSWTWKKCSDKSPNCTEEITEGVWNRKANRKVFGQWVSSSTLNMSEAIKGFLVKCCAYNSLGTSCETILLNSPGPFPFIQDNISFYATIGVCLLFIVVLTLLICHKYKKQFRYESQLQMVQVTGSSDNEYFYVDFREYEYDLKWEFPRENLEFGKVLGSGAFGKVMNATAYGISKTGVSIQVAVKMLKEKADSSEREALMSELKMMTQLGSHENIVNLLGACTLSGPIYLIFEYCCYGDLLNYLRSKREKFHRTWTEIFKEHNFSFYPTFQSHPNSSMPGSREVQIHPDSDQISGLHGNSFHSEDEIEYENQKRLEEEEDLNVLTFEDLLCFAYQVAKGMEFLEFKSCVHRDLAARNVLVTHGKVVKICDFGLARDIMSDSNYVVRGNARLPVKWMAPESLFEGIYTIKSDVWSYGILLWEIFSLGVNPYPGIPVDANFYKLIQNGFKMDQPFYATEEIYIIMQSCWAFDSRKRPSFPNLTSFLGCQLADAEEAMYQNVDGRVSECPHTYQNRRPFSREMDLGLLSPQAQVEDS

[13] = target: Receptor-type tyrosine-protein kinase FLT3 (Homo sapiens) (UniProt P36888); assay: Inhibition of FLT-3 (unknown origin) at 1000 nM relative to control; summary of the method: as §1
[14] = target: Cyclin-dependent kinase 6 (Homo sapiens) (UniProt Q00534); assay: Inhibition of CDK6 (unknown origin) at 1000 nM relative to control
[15] = target: Vascular endothelial growth factor receptor 1 (Homo sapiens) (UniProt P17948); assay: Inhibition of VEGFR1 (unknown origin) at 100 nM relative to control
Chain of Vascular endothelial growth factor receptor 1 (Homo sapiens) (P17948 whole entry): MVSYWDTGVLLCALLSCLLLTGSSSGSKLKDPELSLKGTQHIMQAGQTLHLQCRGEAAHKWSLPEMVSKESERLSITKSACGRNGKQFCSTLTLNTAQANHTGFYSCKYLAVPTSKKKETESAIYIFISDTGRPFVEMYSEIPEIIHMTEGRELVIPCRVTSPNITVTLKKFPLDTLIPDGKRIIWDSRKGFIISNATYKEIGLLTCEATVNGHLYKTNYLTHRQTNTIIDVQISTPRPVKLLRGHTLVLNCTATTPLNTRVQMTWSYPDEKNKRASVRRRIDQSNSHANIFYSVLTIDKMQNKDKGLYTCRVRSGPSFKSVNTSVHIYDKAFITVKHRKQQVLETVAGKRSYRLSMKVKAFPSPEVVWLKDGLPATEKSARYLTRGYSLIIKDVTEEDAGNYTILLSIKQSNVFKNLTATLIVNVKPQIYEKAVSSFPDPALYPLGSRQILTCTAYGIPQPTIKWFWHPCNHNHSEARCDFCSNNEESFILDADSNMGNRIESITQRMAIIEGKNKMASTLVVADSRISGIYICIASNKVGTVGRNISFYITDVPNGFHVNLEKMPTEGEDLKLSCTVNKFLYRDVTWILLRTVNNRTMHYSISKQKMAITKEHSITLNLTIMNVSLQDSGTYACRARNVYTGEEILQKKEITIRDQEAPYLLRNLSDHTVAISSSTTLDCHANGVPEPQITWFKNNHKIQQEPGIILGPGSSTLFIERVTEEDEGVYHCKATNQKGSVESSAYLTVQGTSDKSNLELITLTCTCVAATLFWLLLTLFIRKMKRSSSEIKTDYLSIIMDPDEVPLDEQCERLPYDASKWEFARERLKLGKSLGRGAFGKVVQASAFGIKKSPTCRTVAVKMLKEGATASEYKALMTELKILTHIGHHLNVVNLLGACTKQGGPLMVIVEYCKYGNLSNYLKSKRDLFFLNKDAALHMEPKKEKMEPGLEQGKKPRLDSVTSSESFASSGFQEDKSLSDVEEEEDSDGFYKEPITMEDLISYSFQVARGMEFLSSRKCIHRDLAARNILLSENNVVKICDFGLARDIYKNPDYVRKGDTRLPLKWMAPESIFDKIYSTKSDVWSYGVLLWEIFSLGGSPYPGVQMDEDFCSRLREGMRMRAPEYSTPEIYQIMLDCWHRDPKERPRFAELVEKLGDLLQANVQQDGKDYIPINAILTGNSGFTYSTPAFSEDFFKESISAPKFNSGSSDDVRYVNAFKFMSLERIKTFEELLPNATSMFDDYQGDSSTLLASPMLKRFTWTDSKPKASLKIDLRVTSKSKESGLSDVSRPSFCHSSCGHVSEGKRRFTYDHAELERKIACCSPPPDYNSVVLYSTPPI
Summary of the method: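 ELISA with purified recombinant kinase on plates precoated with poly(Glu,Tyr) 4:1 at 20 µg/mL. ATP 10 µM in HEPES pH 7.4 buffer with MgCl2, MnCl2, Na3VO4 and DTT. Run 60 min at 37 °C. Detected with anti-phosphotyrosine PY99, HRP secondary antibody and o-phenylenediamine, read at 490 nm. Inhibition % = [1 − A490/A490 control]×100. 1% DMSO as negative control.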

[16] = target: Fibroblast growth factor receptor 3 (Homo sapiens) (UniProt P22607); assay: Inhibition of FGFR3 (unknown origin) at 100 nM relative to control; summary of the method: as §1
[17] = target: Platelet-derived growth factor receptor alpha (Homo sapiens) (UniProt P16234); assay: Inhibition of PDGFR-alpha (unknown origin) at 100 nM relative to control; summary of the method: as §1
[18] = target: Tyrosine-protein kinase receptor UFO (Homo sapiens) (UniProt P30530); assay: Inhibition of AXL (unknown origin) at 100 nM relative to control
[19] = target: Fibroblast growth factor receptor 4 (Homo sapiens) (UniProt P22455); assay: Inhibition of FGFR4 (unknown origin) at 10 nM relative to control; summary of the method: as §1
Chain of Fibroblast growth factor receptor 4 (Homo sapiens) (P22455 22-802 limits assumed): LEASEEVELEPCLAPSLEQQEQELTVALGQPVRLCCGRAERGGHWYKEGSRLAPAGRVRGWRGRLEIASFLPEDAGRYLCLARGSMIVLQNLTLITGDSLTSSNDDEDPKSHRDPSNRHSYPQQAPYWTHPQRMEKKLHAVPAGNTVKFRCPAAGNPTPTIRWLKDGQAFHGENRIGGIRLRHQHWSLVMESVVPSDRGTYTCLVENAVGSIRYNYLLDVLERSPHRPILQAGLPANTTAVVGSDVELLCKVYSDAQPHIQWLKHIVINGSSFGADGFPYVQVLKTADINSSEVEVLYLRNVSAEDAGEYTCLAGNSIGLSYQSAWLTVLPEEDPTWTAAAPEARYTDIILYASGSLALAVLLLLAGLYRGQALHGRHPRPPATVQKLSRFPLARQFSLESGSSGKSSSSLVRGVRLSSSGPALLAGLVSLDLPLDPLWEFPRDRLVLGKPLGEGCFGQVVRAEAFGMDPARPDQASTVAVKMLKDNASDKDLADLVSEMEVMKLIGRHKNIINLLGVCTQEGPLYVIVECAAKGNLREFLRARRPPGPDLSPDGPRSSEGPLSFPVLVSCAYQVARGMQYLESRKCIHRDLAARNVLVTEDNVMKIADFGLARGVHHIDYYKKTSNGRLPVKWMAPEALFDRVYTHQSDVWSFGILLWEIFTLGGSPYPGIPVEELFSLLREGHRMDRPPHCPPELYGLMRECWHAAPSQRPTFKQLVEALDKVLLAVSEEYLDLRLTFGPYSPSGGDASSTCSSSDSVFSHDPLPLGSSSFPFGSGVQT

- inhibition [1]: Dose-dependent effect
- inhibition [2]: 67.8%
- inhibition [3]: 0.3%
- inhibition [4]: 2.5%
- inhibition [5]: 0.9%
- AUC(0-t) [6]: 7640 ng·h/mL
- inhibition [7]: 94.2%
- inhibition [8]: 5.6%
- inhibition [9]: 31.2%
- inhibition [10]: 65.3%
- inhibition [11]: 52.3%
- inhibition [12]: 59.3%
- inhibition [13]: 86.2%
- inhibition [14]: 5.9%
- inhibition [15]: 46.8%
- inhibition [16]: 82%
- inhibition [17]: 75.7%
- inhibition [18]: 72.6%
- inhibition [19]: 8.1%
Compound: Cc1ccc(C(=O)Nc2cccc(C(F)(F)F)c2)cc1-c1ccc2c(-c3cnn(C4CC4)c3)n[nH]c2c1
